# Shown is part of a subset that was picked to be rich in hits.
# UPR CHOP act: apoptotic UPR (CHOP) activation | CHO-CHOP luciferase reporter, luminescence; percent of tunicamycin response over DMSO baseline | activation, % at 10 µM | hit rate 0.34% among 330,000 | AID 449763;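 active means at 10 µM dose, activation of 40% or more, normalized to positive control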;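 further: 100% = tunicamycin at 10 µg/mL and 0% = DMSO alone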
#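 Evaluation: % reporter activation, DMSO baseline versus tunicamycin full activation; System: CHO-CHOP luciferase reporter cell line; Input: 500 cells/well; Incubation: 6 h compound treatment, 37 °C; Measured by: Steady-Glo luciferase luminescence; Dosing: one dose, 10 µM in 0.5% DMSO; Buffer or medium: F12 medium, 10% FBS; Benchmarks: positive tunicamycin 10 µg/mL, negative DMSO alone.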
# XBP1 UPR activ: adaptive UPR (XBP1) activation | CHO-XBP1 luciferase reporter, IRE1-XBP1 UPR activation, luminescence; percent of tunicamycin response, DMSO as zero | activation, % at 20 µM | hit rate 0.33% among 330,000;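 active means versus positive control, 20 µM dose yields 30% or more activation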;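 further: 100% = tunicamycin at 10 µg/mL and 0% = DMSO only wells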
#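 Signal: luciferase luminescence; Assay system: CHO-XBP1 luciferase reporter cells; Amount: one thousand reporter cells per well; Dosing: 20 µM single concentration, DMSO 1%; Benchmarks: high control tunicamycin 10 µg/mL final, low control DMSO vehicle only; Schedule: 6 h compound exposure at 37 °C, 5% CO2; Evaluation: percent activation relative to tunicamycin reference.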
# CHOP inhibitor: inhibitors of CHOP induction in ER stress response; CHO-K1 CHOP-promoter luciferase, tunicamycin-induced, 15-18 h; inhibition, % at 10 µM; hit rate 3.8% among 220,000; AID 2732;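 active means compounds that reduced the stress-induced luciferase reporter signal by more than about 70% of percent inhibition, limit read from the data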;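 further: 0% = tunicamycin plus vehicle and 100% = wells without tunicamycin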
# Bfl-1 A1 inh: inhibitors of the anti-apoptotic protein A1, read as caspase activation | caspase activation, % (test concentration not listed) | MEF A1-2A-BIM cells, Caspase-Glo 3/7 luminescence, 3 h; percent of clofoctol response, vehicle zero | hit rate 0.066% among 330,000 | AID 2462;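 active means over half of replicate activation scores above 10%, or exactly half above 10 with the replicate mean above 10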
# Starred values were filed as active, the others as inactive; . = no result given.
SMILES,UPR CHOP act,XBP1 UPR activ,CHOP inhibitor,Bfl-1 A1 inh
C=CCN=C1S/C(=C/c2ccc([N+](=O)[O-])cc2)C(=O)N1CC=C,0,3,-11,0
CC(=O)c1cccc(NC(=O)CN(C)S(=O)(=O)c2ccc3c(c2)CC(C)N3C(C)=O)c1 (stereo not drawn),3,-4,.,0
O=c1c2c(nc3cc(-c4ccccc4)[nH]n13)CCC2,-2,-2,.,-9
Cn1c(SCc2ccccc2)nc(C(F)(F)F)cc1=O,-2,2,29,0
Cc1ccc(S(=O)(=O)Cc2ccc(C(=O)N3CCN(c4cc(C)ccc4C)CC3)o2)cc1,.,.,95*,1
Cc1ccc(NC(=O)CSc2nnc(CNC(=O)C34CC5CC(CC(C5)C3)C4)n2-c2ccc(F)cc2)cc1,2,-2,79*,1
CC(C)(C)c1ccc(/C=N/OCC(=O)NCc2ccc(F)cc2)cc1,1,0,75*,-1
COc1ccc2c(c1)c1nc3ccccc3nc1n2CCn1c(=O)oc2ccccc21,-2,-2,95*,1
CCCCc1nc(N)c(C#N)c(-c2ccco2)c1CCC,0,1,77*,0
COc1ccc(CNCC(O)(c2ccccc2)c2ccc(F)cc2)cc1 (stereo not drawn),0,-1,.,0
O=C(COC(=O)CCN1C(=O)/C(=C\C=C\c2ccccc2)SC1=S)Nc1cc(F)ccc1F,-2,-3,77*,-1
COc1cc(OC)c(OC)cc1/C=N/Nc1nc2ccccc2[nH]1,2,5,-9,0
Cc1cc(C)n2cc(CSc3nc4cc(Cl)ccc4o3)nc2n1,-2,2,30,0
CCCCCCP(=O)(O)c1ccccc1,3,-1,14,0
Cc1ccccc1N=Nc1ccc(O)c2ncccc12,.,.,106*,-3
CCC(=O)N(Cc1ccco1)c1nc(-c2ccc(OC)cc2)cs1,2,7,0,0
Cc1ccc(Cn2c(NCCc3ccccc3)nc3c2c(=O)n(C)c(=O)n3C)cc1,0,-1,79*,0
C=CCn1c(=NC(=O)c2sc3ccccc3c2Cl)sc2cc(S(N)(=O)=O)ccc21,5,26,82*,0
O=C(Nc1ccc(F)cc1)Nc1nnc(-c2ccncc2)s1,5,-1,47,-1
Cc1onc(-c2c(F)cccc2Cl)c1C(=O)Nc1nc2c(s1)CCCC2,1,-3,84*,0
Cc1ccc(/C=N\NC(=O)Cc2noc3ccccc23)cc1,3,0,.,-1
CCCCCCc1cc2cc(S(=O)(=O)c3ccc(F)c(Cl)c3)c(=O)oc2cc1O,0,2,91*,0
CCCCCCCCNC(=O)CCNC(=O)c1ccc(C(C)(C)C)cc1,0,-2,93*,1
CC(C)(C)NC(=O)CSc1nc2ccc(NC(=O)CSc3nnnn3Cc3ccccc3)cc2s1,5,3,69,-1
Cc1ccccc1C(=O)Nc1sc2c(c1C(=O)O)CCC2,-1,-2,85*,-4
SMILES,UPR CHOP act,XBP1 UPR activ,CHOP inhibitor,Bfl-1 A1 inh
c1ccc(-c2noc(-c3ccc4ccccc4c3)n2)nc1,-9,-7,93*,-6
COCCn1c(C)cc(C2=NNC(=NC3CC3)SC2)c1C,-10,-7,103*,-10
O=C(NCCC1CCCCN1S(=O)(=O)c1ccc(Cl)cc1)C(=O)NCc1cccnc1 (stereo not drawn),1,4,.,-1
Cc1ccc(NC(=S)N2CCCC2)cc1Cl,0,-1,.,1
O=C(Nc1cc(Cl)ccc1Cl)C1CC(=O)N(c2ccc(Br)cc2)C1 (stereo not drawn),1,0,70*,1
O=C(O)Cn1c(SCCOc2ccc(Cl)cc2)nc2ccccc21,0,-5,.,2
CC(C)(C)c1cc(OC(=O)C2CCCC2)ccc1O,1,-6,.,1
COc1ccc(-n2c(C)nc3c(cnn3-c3ccc(C)c(C)c3)c2=O)cc1,2,-2,73*,0
N#Cc1c(NC(=O)CSc2nnnn2C2CCCC2)sc2c1CCCC2,-1,3,82*,0
C#CCn1c(=NC(=O)c2cccs2)sc2cccc(OCC)c21,2,12,12,1
NC(=O)CC(NC(=O)c1cccc(Br)c1)c1ccc(N2CCN(c3ccc(F)cc3)CC2)c([N+](=O)[O-])c1 (stereo not drawn),-2,0,.,0
CCOC(=O)C1=C(O)c2ccccc2C(=O)/C1=C\c1ccc(CC)cc1,.,.,87*,0
Cc1ccc(N=N/C(=C\O)C(=O)c2ccc(Cl)cc2)cc1,25,8,95*,1
COc1ccccc1C(=O)Oc1cc(N)n(S(=O)(=O)c2ccc(C)cc2)n1,-2,3,79*,-1
O=C(Nc1ccc(C(F)(F)F)cc1Cl)c1ccc(Cn2cc(Br)cn2)o1,-2,-2,73*,0
COCCN1C(=O)c2cc(C(=O)Nc3cccc(F)c3)ccc2C1Nc1cccc(F)c1 (stereo not drawn),1,1,90*,-1
COC(=O)N1CCN(c2ccc(Cl)c(Cl)c2)CC1,1,0,45,0
Cc1ccc(-n2nc3c(c2NC(=O)CC(C)C)CS(=O)C3)cc1 (stereo not drawn),0,2,.,0
O=C(Cn1c(=O)cnc2ccccc21)NNC(=O)c1ccccc1Cl,-1,-1,.,0
Cc1ccc(OCCC(=O)NNC(=O)c2cc(C)oc2C)cc1,-2,-2,.,0
O=C(COC(=O)c1n[nH]c(=O)c2ccccc12)c1ccc(Cl)cc1,1,0,-29,0
CCC(C)N(C(=O)CSc1nc2ccc(OC)cc2[nH]1)C1CCS(=O)(=O)C1 (stereo not drawn),2,0,.,0
O=C(NCc1ccccc1)c1cccc(COc2ccc3c(c2)CCC3)c1,-4,-4,56,1
O=C(Nc1ccc(F)cc1)Nc1cc(OCC(F)(F)F)cc(OCC(F)(F)F)c1,27,4,102*,2
Cc1ccc(-c2csc3nc(CSc4nnc(-c5ccc(Cl)cc5)n4C)[nH]c(=O)c23)cc1,-1,0,52,0
SMILES,UPR CHOP act,XBP1 UPR activ,CHOP inhibitor,Bfl-1 A1 inh
COc1c(F)c(F)c(C(=O)Nc2ccc(N3CCN(Cc4ccccc4)CC3)cc2)c(F)c1F,4,0,88*,0
FC(F)(F)c1cc(-c2ccccc2)nc(NCc2cccnc2)n1,1,-2,85*,1
COc1ccc(-c2ncncc2-c2csc(C)n2)c(O)c1OC,-3,1,1,0
COc1ccc(NC(=O)[C@H](C)NC(=O)[C@@H]2Cc3ccccc3CN2C(=O)OC(C)(C)C)cc1,1,-2,.,0
Cc1c(C)c(C)c(C(=O)CCc2cccc(NC(=O)CCC(=O)O)c2)c(C)c1C,1,-1,.,11*
Cc1cc(NS(=O)(=O)c2ccc(NC(=O)c3cc4cc(Br)ccc4oc3=O)cc2)no1,-1,-2,91*,0
OC(CNCCc1ccc(Cl)cc1)COc1ccc2ccccc2c1 (stereo not drawn),.,.,100*,.

# Assay outcomes from PubChem.
